The source of these data is article PMC3634367 (Biochemistry, 2011).

Non-standard residues stand in square brackets, D forms with d. Residues, ends and D or L forms follow the SMILES beside them. pT = C[C@@H](OP(=O)(O)O)[C@H](N)C(=O)O; pS = N[C@@H](COP(=O)(O)O)C(=O)O

The target of assay [1] is wild-type human arrestin-2 (wt-arr2_(1-418)) (human) (UniProt P49407). The assay is described as follows: ITC. A general note: Isothermal titration calorimetry measures the heat released or taken up as one component is titrated into another.
wild-type human arrestin-2 (wt-arr2_(1-418)) (human), sequence (P49407 whole entry, the tested form may be a part): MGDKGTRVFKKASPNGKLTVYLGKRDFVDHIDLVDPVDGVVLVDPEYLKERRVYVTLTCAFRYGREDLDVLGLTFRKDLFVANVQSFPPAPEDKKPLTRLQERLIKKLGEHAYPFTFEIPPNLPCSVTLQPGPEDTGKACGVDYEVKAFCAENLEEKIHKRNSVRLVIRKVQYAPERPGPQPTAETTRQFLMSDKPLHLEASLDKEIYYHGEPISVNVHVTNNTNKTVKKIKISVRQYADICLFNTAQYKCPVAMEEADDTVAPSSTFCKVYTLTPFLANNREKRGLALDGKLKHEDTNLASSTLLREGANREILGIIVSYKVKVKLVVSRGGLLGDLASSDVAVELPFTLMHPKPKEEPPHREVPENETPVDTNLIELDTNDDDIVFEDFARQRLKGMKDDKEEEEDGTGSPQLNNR
In assay [2] the target is truncated human arrestin-2 mutant comprised of residues 1-382 (tr-arr2_(1-382)) (human) (UniProt P49407). In words: ITC.
truncated human arrestin-2 mutant comprised of residues 1-382 (tr-arr2_(1-382)) (human), sequence (P49407 1-382, change not shown): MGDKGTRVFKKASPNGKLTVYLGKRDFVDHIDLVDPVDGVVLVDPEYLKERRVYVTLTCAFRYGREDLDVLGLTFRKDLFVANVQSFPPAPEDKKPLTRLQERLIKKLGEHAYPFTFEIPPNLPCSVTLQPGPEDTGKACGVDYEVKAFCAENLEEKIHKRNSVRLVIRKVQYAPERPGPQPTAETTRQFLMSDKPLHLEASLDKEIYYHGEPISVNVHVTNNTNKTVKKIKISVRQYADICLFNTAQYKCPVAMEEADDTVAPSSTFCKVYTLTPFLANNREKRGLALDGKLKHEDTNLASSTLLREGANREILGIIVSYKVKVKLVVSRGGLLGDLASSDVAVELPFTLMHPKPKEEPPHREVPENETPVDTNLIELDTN
The subject of a further assay is arrestin-2. The conditions noted are these: doubly phosphorylated Thr419-ASN439 peptide of CB1 C-terminus; cited from earlier work.
For assay [3], the target named is T1, tr-arr2_1-382 (truncated human arrestin-2 mutant) (Homo sapiens, UniProt P49407). The assay is described as follows: Isothermal titration calorimetry. Type of assay: binding. Put shortly:
(§1)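 Untagged protein from E. coli BL21, purified by ammonium sulfate precipitation, heparin affinity and size exclusion. ITC at 283K in 10 mM NaH2PO4 pH 7.0, 100 mM NaCl: cell arrestin-2 0.01 mM, syringe test peptide 0.5 mM. 13 injections of 15 ul, 210 s apart, up to 2-fold peptide excess. Peptide dilution heats into buffer run as control. Isotherms fitted to one-site, 1:1 model.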

For assay [4], the target named is T2, wt-arr2_1-418 (full-length human arrestin-2) (Homo sapiens, UniProt P49407). The assay is described as follows: Isothermal titration calorimetry. The format is binding. Put shortly:
as §1

Assay [5] addresses T2, wt-arr2_1-418 (full-length human arrestin-2). In words: Transferred NOESY NMR of arrestin-peptide mixture, full-length arrestin-2. The format is binding. The conditions noted are these: 0.1 mM wt-arr2_1-418, 1 mM peptide (1:10), pH 6.9-7.1, 10°C, 600 MHz.
In assay [6] the target is T1, tr-arr2_1-382 (truncated human arrestin-2 mutant). In words: Transferred NOESY NMR of arrestin-peptide mixture, truncated arrestin-2. The format is binding. The conditions noted are these: 0.1 mM tr-arr2_1-382, 1 mM peptide (1:10), pH 6.9-7.1, 10°C, 600 MHz.
Where [7] appears, read: ITC, 283K, 10 mM NaH2PO4 pH 7.0, 100 mM NaCl.

T2 sequence (P49407 whole entry): as the sequence (P49407 whole entry, the tested form may be a part) above
T1 sequence (P49407 1-382, stated change not applied): as the sequence (P49407 1-382, change not shown) above

Turning to “CB1^5P_(454-473), pentaphosphorylated peptide mimicking residues 454-473 of CB1”, the figures for the Kd in assay [1] and in assay [2] were 116 µM and 2.2 µM, respectively.

With “doubly phosphorylated version of a peptide corresponding to residues Thr419-ASN439 of the CB1 C-terminus: doubly phosphorylated peptide corresponding to residues Thr419-ASN439 of the CB1 C-terminus, responsible for desensitization”, the “binding and bound conformation” value in the assay with arrestin-2 is “binds to arrestin-2 and adopts helical conformations in the vicinity of the phosphorylated residues”.

Take TVKIAKVTMSVSTDTSAEAL [CB1_454-473]: the “interaction by ITC” value in assay [3] (setting [7]) and in assay [4] (setting [7]) was “no indication of an interaction” throughout. Also, the “nOe change on addition of arrestin / interaction” value in assay [5] and in assay [6] was “no additional peaks in the nOe spectra compared to the free peptide spectrum suggesting little or no interaction” throughout.

Consider `CC[C@H](C)[C@H](NC(=O)[C@H](CCCCN)NC(=O)[C@@H](NC(=O)[C@@H](N)[C@@H](C)O)C(C)C)C(=O)N[C@@H](C)C(=O)N[C@@H](CCCCN)C(=O)N[C@H](C(=O)N[C@H](C(=O)N[C@@H](CCSC)C(=O)N[C@@H](COP(=O)(O)O)C(=O)N[C@H](C(=O)N[C@@H](COP(=O)(O)O)C(=O)N[C@H](C(=O)N[C@@H](CC(=O)O)C(=O)N[C@H](C(=O)N[C@@H](COP(=O)(O)O)C(=O)N[C@@H](C)C(=O)N[C@@H](CCC(=O)O)C(=O)N[C@@H](C)C(=O)N[C@@H](CC(C)C)C(=O)O)[C@@H](C)OP(=O)(O)O)[C@@H](C)O)C(C)C)[C@@H](C)OP(=O)(O)O)C(C)C` [CB1^5P454-473] (H-TVKIAKV[pT]M[pS]V[pS]TD[pT][pS]AEAL-OH), for which the Kd in assay [3] was approximately 2.2 µM; in assay [4] it was approximately 116 µM.

As usually defined, the Kd is the concentration at which binding is half-saturated. High values mean lower affinity, low ones higher affinity.
